Source: PubChem (several laboratories)
APP 5'UTR act – APP 5'UTR luciferase reporter activation; hit rate 1% among 190,000; activation, % at 2 µM; SH-SY5Y APP 5'UTR luciferase reporter, luminescence; zero percent = DMSO vehicle wells;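 active means activation above a set limit, based on mean plus 3 SD of controls, cut at about 140% in these data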
STAT1 blocker – reduces IFN-gamma driven STAT1 reporter signal; hit rate 0.35% among 200,000; NIH 3T3 STAT1-luciferase reporter, luminescence; inhibition, % at 5.5 µM;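 active means inhibition above a set limit, the mean inhibition across all tested compounds plus 3 SD, cut at about 34% in these data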;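 further: 0% = IFN-gamma with DMSO and 100% = IFN-gamma with 300 µM nifuroxazide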
STAT3 blocker – STAT3 signaling inhibition; U3A cells, IL-6 STAT3-luciferase reporter, luminescence; host cell line lacks STAT1; inhibition, % at 5.5 µM; hit rate 0.89% among 190,000;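 active means inhibition above the mean inhibition across all screened compounds plus 3 SD, cut at about 44% in these data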;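 further: 0% = DMSO only wells and 100% = 100 µM nifuroxazide control wells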
STAT3 activator – STAT3 signaling activation; U3A cells, IL-6 STAT3-luciferase reporter, luminescence; 100% = signal with IL-6 EC80 alone; activation (% of control), % at 5.6 µM; hit rate 0.91% among 190,000;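 active means activation above the screen-wide mean of compound activation plus 3 SD, cut at about 130% in these data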;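 further: 0% = background luminescence of wells with medium and substrate only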
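Test system: STAT3-luciferase reporter U3A cells; Detection: reporter luminescence signal; Times: 1 h compound pre-exposure, 6 h IL-6 stimulation, 37 °C; Benchmarks: IL-6-only high control; Also added: IL-6 stimulus at 33 ng/mL final.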
STAT1 act – activators of IFN-gamma induced STAT1 signaling. hit rate 2.6% among 200,000. NIH 3T3 STAT1-luciferase reporter, luminescence; 100% = IFN-gamma alone, no compound. activation (% of control), % at 5.5 µM;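 active means activation above the screen-wide mean activation plus 3 SD, cut at about 130% in these data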;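 further: raw ratio to IFN-gamma control signal so 100% means no change and 0% no light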
NF-kB expr up – compounds increasing NF-kB expression in human neuronal cells; NF-kB reporter expression; active compounds read high; fold change at 12.5 µM; hit rate 1.6% among 190,000; in the data active means fold change above about 3.3
STAT1 activ conf – STAT1 activation, confirmation assay. hit rate 97% among 1,200. NIH 3T3 STAT1-luciferase reporter, IFN-gamma potentiation, luminescence; 100% = IFN-gamma EC80 alone, no compound. activation (% of control), % at 5.7 µM. shares compounds with STAT1 act. AID 1262;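 active means activation above a set limit carried over from the earlier primary STAT1 screen, cut at about 140% in these data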;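 further: simple ratio to median IFN-gamma plus DMSO wells so 0% means no light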
NFkB act – counter-screen for STAT1 activators: NF-kappaB activation. shares compounds with STAT1 act. activation (% of control), % at 5.7 µM. HEK293T NF-kB luciferase reporter, TNF-alpha stimulated, luminescence; 100% = TNF-alpha with vehicle only. hit rate 43% among 1,200;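 active means activation above the mean of solvent-only control wells plus 3 SD, set per campaign, cut at about 130% in these data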;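 further: TNF-alpha given at a submaximal dose yielding about 80% of full reporter signal; values are well signal over median control so 100% means no change and 0% no light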
STAT3 act 2 – counter-screen for STAT1 activators: human STAT3 activation; shares compounds with STAT1 act; U3A cells STAT3-luciferase reporter, IL-6, luminescence; cells lack STAT1; 100 = IL-6 alone, no compound effect; activation (% of control), % at 5.7 µM; hit rate 46% among 1,200; AID 1316;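 active means activation above the solvent-only control well mean plus 3 SD, set per plate batch, cut at about 110% in these data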;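 further: 0% = no luminescence and 100% = median IL-6 plus DMSO wells; higher means more STAT3 reporter activation so hits are non-selective activators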
* hit, by the source's call; · = not tested or not shown. Compounds with a hit are over-represented: about 5.1% of the library has one in this group of screens.

SMILES	APP 5'UTR act	STAT1 blocker	STAT3 blocker	STAT3 activator	STAT1 act	NF-kB expr up	STAT1 activ conf	NFkB act	STAT3 act 2
COc1cccc(-c2noc(-c3ccoc3C)n2)c1	109	-67	27	84	160*	2.9	192*	134*	111*
CCCOC(=O)c1ccc(-c2ccc(C=O)o2)cc1	105	-70	-16	112	162*	4.8*	217*	132	104
O=C(CN1CCC(NC(=O)c2ccco2)CC1)Nc1cccc2ccccc12	20	4	-3	103	96	0.86	·	·	·
Cc1ccc(-c2cn3c(n2)CCCC3)cc1	22	4	8	97	98	1.4	·	·	·
C(=N\Nc1ccccc1)/c1ccc(N2CCOCC2)cc1	106	-23	19	89	121	1.4	·	·	·
CCc1ccc(NC(=O)c2noc3c2CCCCC3)cc1	202*	-67	5	102	164*	4.5*	219*	144*	112*
c1ccc(-c2cn3nc(-c4ccccc4)cnc3n2)cc1	172*	-60	9	91	155*	4.1*	212*	124	105
COc1ccc(-c2nnn(Cc3ccccc3F)n2)cc1	118	-64	-1	103	163*	2.9	176*	133*	114*
COc1ccc(Nc2nc3ccccc3s2)cc1	164*	-61	5	98	159*	7.2*	224*	143*	106
Cc1ccc(NC(=O)c2c(C)nc3ccccn23)cc1C	168*	-59	12	92	154*	3.8*	191*	139*	97
Cc1ccc(NC(=S)c2ccc(N(C)C)cc2)cc1	150*	-77	34	73	170*	3.5*	201*	129	102
CCOC(=O)c1sc(=NC(=O)c2ccc(C)c(C)c2)n(C)c1C	129	-31	4	99	127	1	·	·	·
COc1ccc(N(C(=O)c2cnccn2)C(C(=O)NC2CCCCC2)c2ccc(O)cc2)cc1 (stereo not given)	2	9	9	94	92	0.98	·	·	·
Cc1ccnc(NC(=O)Nc2ccc(F)cc2)c1	84	-63	7	97	158*	4.8*	224*	131	108
COc1ccc(NC(=O)CCC(=O)NCCO)cc1	13	0	9	98	100	1	·	·	·
CCOC(=O)c1c(C)[nH]c(C(=O)CSc2ccccc2)c1C	160*	-55	39	71	154*	3.6*	234*	113	98
CCOC(=O)c1cnc(SCc2ccccc2)nc1N	146*	-69	6	96	158*	9*	212*	135*	109
COc1ccccc1NCCC(=O)OCC(=O)NC1CCCC(C)C1C (stereo not given)	-20	-6	-2	110	105	1.3	·	·	·
COc1ccc(/C=C2\SC(=S)N(CC(=O)OCC(=O)Nc3ccc(C)cc3Cl)C2=O)cc1	0	-6	3	103	103	1	·	·	·
CN=C(Nc1ccc(Br)cc1)SC1CC(=O)N(c2ccc(OC)cc2)C1=O (stereo not given)	18	0	12	97	100	0.85	·	·	·
Cc1cc(/C=C2/NC(=O)N(c3ccccc3)C2=O)c(C)n1-c1cccnc1	86	-58	-10	112	151*	1.2	192*	132	119*
CCN(CC)c1ccc2cc(-c3nnc(-c4ccccc4)o3)c(=O)oc2c1	19	-60	-13	112	155*	1.3	185*	137*	126*
Cc1cc2nnn(-c3nnc(-c4ccccc4)c4ccccc34)c2cc1C	1	2	11	100	98	0.99	·	·	·
Cc1ccc(Nc2nc(-c3c(C)nc4ncccn34)cs2)cc1	-95	8	19	92	92	2.2	·	·	·
CN(C)S(=O)(=O)c1ccc2nc(NC(=O)c3cccs3)sc2c1	129	-58	-9	111	153*	3.5*	179*	115	117*
SMILES	APP 5'UTR act	STAT1 blocker	STAT3 blocker	STAT3 activator	STAT1 act	NF-kB expr up	STAT1 activ conf	NFkB act	STAT3 act 2
CC1CCN(c2ncnc3c2cnn3-c2ccccc2)CC1	·	-60	30	81	154*	4.5*	246*	136*	99
COc1ccc2oc(=Nc3ccccc3)c(-c3nc4ccccc4[nH]3)cc2c1	138*	-68	-27	130	161*	4.2*	164*	124	138*
Cc1noc(C)c1C(=O)Nc1sc(C)c(-c2ccccc2)c1C#N	-5	2	4	98	100	0.48	·	·	·
Fc1ccccc1N1CCN(c2cnc3ccccc3n2)CC1	·	-64	13	89	168*	6.3*	245*	121	99
CCn1c(C)cc(/C=C2/NC(=O)N(c3ccccc3)C2=O)c1C	89	-78	0	101	168*	0.95	187*	139*	103
Cc1ccc(NC2c3ccccc3C(=O)N2CCN2CCOCC2)cc1 (stereo not given)	0	4	2	102	96	0.95	·	·	·
O=C(NCCN1CCOCC1)c1cc(Cl)ccc1[N+](=O)[O-]	-19	-9	0	100	108	1.2	·	·	·
Cc1ccc(S(=O)(=O)Nc2cnn(-c3ccccc3)c(=O)c2Cl)cc1	20	18	7	97	83	1.1	·	·	·
CCOCCOCN(C#N)c1nc(OC)nc(N(C)C)n1	1	6	9	96	96	1	·	·	·
COc1ccccc1Oc1ccc(NC(=O)c2ccccc2)cc1	8	-11	5	101	108	1.3	·	·	·
Cc1nnc(SCc2nnc(-c3ccccc3Br)o2)n1-c1ccccc1	8	5	-4	106	95	0.98	·	·	·
CC(C)CSc1nnc2c(n1)[nH]c1ccccc12	130	-57	40	65	153*	4.8*	249*	113	89
COc1cc(OC)cc(C(=O)Nc2nnc(Cc3ccc(OC)c(OC)c3)s2)c1	-12	4	0	106	94	1.1	·	·	·
O=C(N/N=C/c1ccc2c(c1)OCO2)c1cccs1	72	-84	14	92	174*	4.3*	204*	134*	117*
Fc1ccc2nc(Nc3nc4cc5c(cc4s3)OCCO5)sc2c1	102	-74	4	97	166*	1.6	194*	125	105
Nc1nc(SCC(=O)Nc2cccnc2Cl)n[nH]1	18	-4	10	98	102	0.93	·	·	·
